Screens deposited in PubChem BioAssay by several laboratories.
An excerpt weighted towards active compounds, which were near 3.4% of everything screened.
MEKK2 mut-MEK5: MEK5 binding signal on mutant MEKK2 PB1, primary screen, biochemical, multiplex bead flow cytometry, Alexa488-MEK5; Alexa488-MEK5 binding to MEKK2 mutant; percent response, % at 10 µM; 0.35% of 290,000 active; AID 1530, 2009; in the data active = percent response above about 24%, passing the limit was not always enough
IMP-1 inhibitor: IMP-1 metallo-beta-lactamase inhibitors, primary screen, biochemical, epi-absorbance readout, Pseudomonas aeruginosa enzyme; purified IMP-1, nitrocefin hydrolysis, epi-absorbance fluorescence; inhibition, % at 5.6 µM; 0.45% of 290,000 active; AID 1556, 2009;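 active = inhibition above the mean plus 3 SD of all compounds in the same screening run, cut at about 4.5% in these data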;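 also: 0% = IMP-1 with DMSO and 100% = DMSO wells lacking enzyme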
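system = purified recombinant IMP-1 beta-lactamase | amount = 0.2 nM IMP-1, as dispensed | medium = HEPES buffer pH 7.1 with ZnSO4 and Brij 35 | times = 25 °C, 15 min preincubation, 25 min reaction | detection = plate fluorescence quenching by hydrolysis product, ex 480/em 530 nm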
VIM-2 inhibitor: VIM-2 metallo-beta-lactamase inhibitors, primary screen, biochemical, epi-absorbance readout, Pseudomonas aeruginosa enzyme; purified VIM-2, nitrocefin hydrolysis, epi-absorbance fluorescence; inhibition, % at 5.6 µM; 0.89% of 290,000 active;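 active = inhibition above the mean of all tested compounds plus 3 SD, cutoff set per screening run, cut at about 7.5% in these data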;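 also: red hydrolysis product quenches plate fluorescence so inhibitors raise well fluorescence; 0% = enzyme with DMSO and 100% = DMSO without enzyme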
MEKK2wt PB1 HTS: modulators of MEK5 binding to wildtype MEKK2, primary screen, biochemical, multiplex bead flow cytometry, Alexa488-MEK5 | binding response (% of control), % at 10 µM | 1.1% of 290,000 active | AID 1531, 2009 | Mitogen-activated protein kinase kinase kinase 2 (Homo sapiens), Q9Y2U5 | Alexa488-MEK5 binding to MEKK2 WT; actives lie on both sides; in the data active = binding response below about 67% or above about 130%
MEKK3 PB1 HTS: modulators of MEKK3-MEK5 PB1 binding, primary screen, biochemical, wildtype MEKK3, multiplex bead flow cytometry, Alexa488-MEK5. Mitogen-activated protein kinase kinase kinase 3 (Homo sapiens), Q99759. bead-based flow cytometry, Alexa488-MEK5 binding to MEKK3; actives lie on both sides; 0 = blocked by unlabeled MEK5, 100 = vehicle. binding response (% of control), % at 10 µM. 1.4% of 290,000 active;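 active = binding response more than 3 SD above or below the average of its plate-row segment, actives on both sides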;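 also: Alexa488 bead fluorescence after subtracting the streptavidin-only scavenger bead signal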
VIM-2 inh confirm: P. aeruginosa VIM-2 enzyme inhibition – biochemical, epi-absorbance, HTS, confirmation. shares compounds with IMP-1 inhibitor. purified VIM-2 enzyme, nitrocefin absorbance. inhibition, % at 5.6 µM. 73% of 200 active; in the data active = inhibition above about 8%;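 also: 0% = enzyme with vehicle and 100% = no enzyme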
TEM-1 inh 2: Serine beta-lactamase TEM-1 inhibition, biochemical epi-absorbance counter-screen for IMP-1/VIM-2 inhibitor program; TEM-1 beta-lactamase, nitrocefin absorbance inhibition; 50% of 200 active; inhibition, % at 5.6 µM; shares compounds with IMP-1 inhibitor; AID 2184, 2009; in the data active = inhibition above about 0.66%
Target sequence (P62593 whole entry, looked up): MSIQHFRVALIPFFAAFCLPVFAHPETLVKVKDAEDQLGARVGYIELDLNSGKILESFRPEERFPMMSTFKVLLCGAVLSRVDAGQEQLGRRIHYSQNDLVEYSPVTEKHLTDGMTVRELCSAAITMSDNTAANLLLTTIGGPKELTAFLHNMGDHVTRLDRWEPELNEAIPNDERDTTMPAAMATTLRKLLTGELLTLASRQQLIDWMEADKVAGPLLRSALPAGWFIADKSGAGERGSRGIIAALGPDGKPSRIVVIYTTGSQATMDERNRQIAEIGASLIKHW
IMP-1 confirm: IMP-1 metallo-beta-lactamase inhibitors, confirmation, biochemical, epi-absorbance, hits shared with VIM-2 screen | shares compounds with IMP-1 inhibitor | inhibition, % at 5.6 µM | 60% of 200 active | purified IMP-1 enzyme, absorbance substrate hydrolysis; in the data active = inhibition above about 4.9%;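 also: 0% = enzyme with vehicle and 100% = vehicle without enzyme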
* hit, by the source's call; . = no result given.

SMILES	MEKK2 mut-MEK5	IMP-1 inhibitor	VIM-2 inhibitor	MEKK2wt PB1 HTS	MEKK3 PB1 HTS	VIM-2 inh confirm	TEM-1 inh 2	IMP-1 confirm
CCc1nc2c(c(=O)c3ccccc3n2C)c(=O)n1C1CCCCCC1	1	-3	-1	101	118	.	.	.
CC(C)(C)Nc1nc(Cl)nc(N(C#N)CN2C(=O)c3ccccc3S2(=O)=O)n1	-7	11*	12*	91	94	1	-3	-2
CCn1cc(/C=C/c2cc[n+](C)cc2)c2ccccc21	-4	13*	16*	107	99	14*	8.0*	8.3*
Nc1nc(CN2CCCCC2)cs1	1	-3	-3	104	106	.	.	.
Cc1cccc(C(=O)NN2C(=O)C3C(c4ccccc4)C=CC(c4ccccc4)C3C2=O)c1 (configuration not stated)	4	21*	7	99	103	0	-5	2
Nc1ccc(-c2c3ccc(=O)cc-3oc3cc(O)ccc23)cc1C(=O)O	27*	51*	70*	132	106	59*	62*	42*
Cc1cccc(C)c1NC(=S)N(CCN1CCCCCC1)Cc1ccco1	-7	-2	1	96	91	.	.	.
Cc1cccc(-c2nsc(SCC(=O)Nc3cc(C)on3)n2)c1	-3	-3	-2	94	94	.	.	.
c1ccc(CNc2ccccn2)cc1	10	-2	-3	107	104	.	.	.
CCOC(=O)c1c(C)n(-c2ccc(C)cc2)c2c(C(C(C)=O)C(=O)O)c(Br)c(O)c(O)c12 (configuration not stated)	8	5.4*	7	92	98	-1	-5	-4
CC1(C)CC(C(N)=S)CCO1 (configuration not stated)	-7	-1	-2	93	92	.	.	.
COC(=O)CCCC1=CC2=C(c3ccccc3)C(=O)C(C)(OC(=O)C3CCCC3)C(=O)C2=CN1C1CCCCC1 (configuration not stated)	-7	.	.	100	96	.	.	.
Cc1cc(/C=N/NC(N)=S)c(O)c(/C=N/NC(N)=S)c1	-15	27*	26*	94	94	26*	-2	25*
COc1cc(/C=N/NC(N)=O)ccc1OC(=O)c1cccs1	-3	-3	-3	98	99	.	.	.
CC1=CC2=NC(=O)/C(=C/c3coc4ccc(Cl)cc4c3=O)C(=N)N2O1	-32	9.4*	13*	72	73	7.8*	-2	2
O=C(O)c1ccccc1-c1ccc(/C=C/c2cc(C(F)(F)F)[nH]c(=O)n2)o1	-2	5.5*	8.2*	96	95	15*	37*	11*
CC(=O)Oc1cc2cccc(OC(C)=O)c(=O)c2c(OC(C)=O)c1OC(C)=O	2	8.9*	7	101	110	2	-3	-2
Cc1ccc(Cn2c(C(C)Nc3nc(-c4ccc(C)cc4)cs3)nc3cc(Cl)c(Cl)cc32)cc1 (configuration not stated)	-11	29*	12*	102	104	11*	-6	25*
COc1ccc(N2C(=O)C3CCCCC3C2=O)cc1NC(=O)c1ccccc1 (configuration not stated)	-11	-2	-4	99	101	.	.	.
CCOc1ccc(-c2nnn(CC(=O)Nc3ccccc3OC)n2)cc1OCC	6	-6	-4	103	105	.	.	.
